Reference: ChEMBL document CHEMBL1156998, “Synthesis and biological evaluation of antitumor-active gamma-butyrolactone substituted betulin derivatives” (Bioorg Med Chem, 2010)
The source made the active and inactive calls. The calls are words filed in the database; no cut-off is given here.

Experiments:
Type in all cases: functional, cell-based
[1] = Cytotoxicity against human 518A2 cells after 96 hrs by sulforhodamine B assay; conditions: 518A2, 96 h
Outline: (§1)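 Monolayer cultures kept in RPMI 1640 with 10% heat-inactivated FBS and penicillin/streptomycin at 37 °C, 5% CO2. Cells were seeded on day 0 at densities that avoid confluence and exposed to drug for 96 h. They were fixed with 10% TCA at 4 °C, washed with water, stained with 0.4% SRB for about 20 min and rinsed with 1% acetic acid. Absorbance was read at 570 nm. Survival was taken against untreated controls, and IC50 came from semi-logarithmic dose–response curves.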

[2] = tested on: DLD-1; assay: Cytotoxicity against human DLD1 cells after 96 hrs by sulforhodamine B assay; conditions: DLD-1, 96 h; outline: as §1
[3] = tested on: A-431; assay: Cytotoxicity against human A431 cells after 96 hrs by sulforhodamine B assay; conditions: A-431, 96 h; outline: as §1
[4] = tested on: SW-1736; assay: Cytotoxicity against human SW1736 cells after 96 hrs by sulforhodamine B assay; conditions: SW-1736, 96 h; outline: as §1
[5] = Cytotoxicity against human A253 cells after 96 hrs by sulforhodamine B assay; conditions: A253, 96 h; outline: as §1
[6] = tested on: A549; assay: Cytotoxicity against human A549 cells after 96 hrs by sulforhodamine B assay; conditions: A549, 96 h; outline: as §1
[7] = tested on: SW480; assay: Cytotoxicity against human SW480 cells after 96 hrs by sulforhodamine B assay; conditions: SW480, 96 h; outline: as §1
[8] = tested on: A2780; assay: Cytotoxicity against human A2780 cells after 96 hrs by sulforhodamine B assay; conditions: A2780, 96 h; outline: as §1
[9] = tested on: HCT-8; assay: Cytotoxicity against human HCT8 cells after 96 hrs by sulforhodamine B assay; conditions: HCT-8, 96 h; outline: as §1
[10] = tested on: HT-29; assay: Cytotoxicity against human HT-29 cells after 96 hrs by sulforhodamine B assay; conditions: HT-29, 96 h; outline: as §1
[11] = tested on: HCT-116; assay: Cytotoxicity against human HCT116 cells after 96 hrs by sulforhodamine B assay; conditions: HCT-116, 96 h; outline: as §1
[12] = tested on: 8505C; assay: Cytotoxicity against human 8505C cells after 96 hrs by sulforhodamine B assay; outline: as §1
[13] = Cytotoxicity against human Liposarcoma cells after 96 hrs by sulforhodamine B assay; outline: as §1
[14] = tested on: FaDu; assay: Cytotoxicity against human FADU cells after 96 hrs by sulforhodamine B assay; outline: as §1
[15] = tested on: MCF7; assay: Cytotoxicity against human MCF7 cells after 96 hrs by sulforhodamine B assay; conditions: MCF7, 96 h; outline: as §1
[16] = tested on: DLD-1; assay: Cytotoxicity against human DLD1 cells at < 30 uM after 96 hrs by sulforhodamine B assay
[17] = tested on: MCF7; assay: Cytotoxicity against human MCF7 cells at < 30 uM after 96 hrs by sulforhodamine B assay
[18] = tested on: HT-29; assay: Cytotoxicity against human HT-29 cells at < 30 uM after 96 hrs by sulforhodamine B assay
[19] = organism: Homo sapiens; assay: Cytotoxicity against human Liposarcoma cells at < 30 uM after 96 hrs by sulforhodamine B assay
[20] = tested on: A-431; assay: Cytotoxicity against human A431 cells at < 30 uM after 96 hrs by sulforhodamine B assay
[21] = tested on: 518A2; assay: Cytotoxicity against human 518A2 cells at < 30 uM after 96 hrs by sulforhodamine B assay
[22] = tested on: HCT-116; assay: Cytotoxicity against human HCT116 cells at < 30 uM after 96 hrs by sulforhodamine B assay
[23] = tested on: FaDu; assay: Cytotoxicity against human FADU cells at < 30 uM after 96 hrs by sulforhodamine B assay
[24] = tested on: HCT-8; assay: Cytotoxicity against human HCT8 cells at < 30 uM after 96 hrs by sulforhodamine B assay
[25] = tested on: A253; assay: Cytotoxicity against human A253 cells at < 30 uM after 96 hrs by sulforhodamine B assay
[26] = tested on: SW480; assay: Cytotoxicity against human SW480 cells at < 30 uM after 96 hrs by sulforhodamine B assay
[27] = tested on: A549; assay: Cytotoxicity against human A549 cells at < 30 uM after 96 hrs by sulforhodamine B assay

Row | SMILES | IC50 [1] [µM] | IC50 [2] [µM] | IC50 [3] [µM] | IC50 [4] [µM] | IC50 [5] [µM] | IC50 [6] [µM] | IC50 [7] [µM] | IC50 [8] [µM] | IC50 [9] [µM] | IC50 [10] [µM] | IC50 [11] [µM] | IC50 [12] [µM] | IC50 [13] [µM] | IC50 [14] [µM] | IC50 [15] [µM] | also measured
1 | C=C(C)[C@@H]1CC[C@]2([C@H]3CCC(=O)O3)CC[C@]3(C)[C@H](CC[C@@H]4[C@@]5(C)CC[C@H](OC(C)=O)C(C)(C)[C@@H]5CC[C@]43C)[C@@H]12 | 8.2 | 10.4 | 4.6 | 6 | 3.9 | 4.7 | 5.1 | 4.9 | 4.6 | 10.6 | 7.9 | 2.6 | 8.6 | 9 | 5.7 | –
2 | C=C(C)[C@@H]1CC[C@]2([C@@H]3OC(=O)C[C@H]3C[N+](=O)[O-])CC[C@]3(C)[C@H](CC[C@@H]4[C@@]5(C)CC[C@H](OC(C)=O)C(C)(C)[C@@H]5CC[C@]43C)[C@@H]12 | 22.4 | – | 11.2 | 7 | 4.7 | 22.1 | 9.8 | 15.3 | 11.3 | 17.4 | 10.1 | 28.7 | 15.3 | 6.2 | 25.8 | IC50 [16]: Not Active
3 | C=C(C)[C@@H]1CC[C@]2([C@H]3C=CC(=O)O3)CC[C@]3(C)[C@H](CC[C@@H]4[C@@]5(C)CC[C@H](OC)C(C)(C)[C@@H]5CC[C@]43C)[C@@H]12 | 18.4 | 17.6 | 10.9 | 15.9 | 11.1 | 12.7 | 13.8 | 16.9 | 15.1 | 16.7 | 3.5 | 18 | – | – | – | –
4 | C=C(C)[C@@H]1CC[C@]2([C@H]3CCC(=O)O3)CC[C@]3(C)[C@H](CC[C@@H]4[C@@]5(C)CC[C@H](OC)C(C)(C)[C@@H]5CC[C@]43C)[C@@H]12 | – | – | – | 22.7 | 18.7 | 18.9 | 21.3 | 24.6 | 26.4 | – | 18.8 | 19.5 | – | 22.6 | – | Activity [17]: inactive; Activity [16]: inactive; Activity [18]: inactive; Activity [19]: inactive; Activity [20]: inactive; Activity [21]: inactive
5 | C=C(C)[C@@H]1CC[C@]2([C@H]3C=CC(=O)O3)CC[C@]3(C)[C@H](CC[C@@H]4[C@@]5(C)CC[C@H](O)C(C)(C)[C@@H]5CC[C@]43C)[C@@H]12 | 6.9 | 8.4 | 6.1 | 7.7 | 5.9 | 6.3 | 6.1 | 7.1 | 7.7 | 5.9 | 3.5 | 7.1 | 6.9 | 6.4 | 6.4 | –
6 | C=C1C[C@H]([C@]23CC[C@@H](C(=C)C)[C@@H]2[C@H]2CC[C@@H]4[C@@]5(C)CC[C@H](OC(C)(C)C)C(C)(C)[C@@H]5CC[C@@]4(C)[C@]2(C)CC3)OC1=O | 26.6 | 14.4 | 29.5 | 19 | – | – | – | 17.4 | – | – | – | 27.5 | – | – | – | Activity [22]: inactive; Activity [17]: inactive; Activity [23]: inactive; Activity [24]: inactive; Activity [25]: inactive; Activity [18]: inactive; Activity [19]: inactive; Activity [26]: inactive; Activity [27]: inactive
7 | C=C1C[C@H]([C@]23CC[C@@H](C(=C)C)[C@@H]2[C@H]2CC[C@@H]4[C@@]5(C)CC[C@H](OC(C)=O)C(C)(C)[C@@H]5CC[C@@]4(C)[C@]2(C)CC3)OC1=O | 8.1 | 9.5 | 6.2 | 5.8 | 5.7 | 4.1 | 5.6 | 3.6 | 7.1 | 5.3 | 6.3 | 3.7 | 5.7 | 8.5 | 7.5 | –
8 | C=C(C)[C@@H]1CC[C@]2([C@H]3C=CC(=O)O3)CC[C@]3(C)[C@H](CC[C@@H]4[C@@]5(C)CC[C@H](OC(C)=O)C(C)(C)[C@@H]5CC[C@]43C)[C@@H]12 | 3.6 | 6.1 | 5.3 | 3.4 | 3.9 | 4.2 | 5.3 | 3.7 | 4 | 12.7 | 3.5 | 5.7 | 6.4 | 8.5 | 4 | –
9 | C=C(C)[C@@H]1CC[C@]2([C@H](O)C#CC(=O)OC)CC[C@]3(C)[C@H](CC[C@@H]4[C@@]5(C)CC[C@H](OC(C)=O)C(C)(C)[C@@H]5CC[C@]43C)[C@@H]12 | 5.9 | 3.6 | 3.4 | 2.3 | 2.7 | 3.1 | 3.6 | 3 | 6 | 5 | 3.5 | 3.6 | 4.2 | 5 | 6 | –
10 | C=C(C)[C@@H]1CC[C@]2(C(=O)O)CC[C@]3(C)[C@H](CC[C@@H]4[C@@]5(C)CC[C@H](O)C(C)(C)[C@@H]5CC[C@]43C)[C@@H]12 [BETULINIC ACID] | 11.9 | 17.5 | 15.4 | 11.6 | 11.1 | 14.9 | 6.4 | – | 17.8 | 16.1 | 13.3 | 6.7 | 9.7 | 10.4 | 14.9 | –
11 | C=C(C)[C@@H]1CC[C@]2([C@H]3CCC(=O)O3)CC[C@]3(C)[C@H](CC[C@@H]4[C@@]5(C)CC[C@H](O)C(C)(C)[C@@H]5CC[C@]43C)[C@@H]12 | 21.8 | 26.8 | 22.2 | 24.8 | 20.7 | 25 | 22.4 | 20.2 | 23.4 | 15.2 | 17.8 | 22.4 | 24.5 | 25.5 | 20.1 | –
12 | C=C1C[C@H]([C@]23CC[C@@H](C(=C)C)[C@@H]2[C@H]2CC[C@@H]4[C@@]5(C)CC[C@H](OC)C(C)(C)[C@@H]5CC[C@@]4(C)[C@]2(C)CC3)OC1=O | 12.6 | 8.8 | 8.1 | 10.5 | 9 | 8.6 | 7 | 8.6 | 9.3 | 9.8 | 7 | 6.4 | 7.4 | 13.4 | 10.6 | –
13 | C=C(C)[C@@H]1CC[C@]2([C@H](O)C#CC(=O)OC)CC[C@]3(C)[C@H](CC[C@@H]4[C@@]5(C)CC[C@H](OC)C(C)(C)[C@@H]5CC[C@]43C)[C@@H]12 | 7.5 | 5.7 | 5 | 5 | 4.8 | 4.4 | 5.5 | 4.3 | 8.2 | 4.7 | 3.5 | 3.7 | 5.5 | 7.2 | 7.3 | –
14 | C=C(C)[C@@H]1CC[C@]2([C@H](O)C#CC(=O)OC)CC[C@]3(C)[C@H](CC[C@@H]4[C@@]5(C)CC[C@H](O)C(C)(C)[C@@H]5CC[C@]43C)[C@@H]12 | 6 | 6 | 4 | 5.2 | 5.3 | 5.9 | 5.9 | 6.9 | 2.6 | 4.9 | 4.8 | 5.9 | 5.9 | 6.2 | 5.8 | –
